Legend:
[1] = Plasma clearance in Sprague-Dawley rat at 1 mg/kg, iv and 2 mg/kg, po administered via gavage by LC-MS/MS analysis; assay type: ADME, organism-based
Method in brief: (§1)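 Male Sprague-Dawley rats, fasted overnight with water ad libitum and fed 4 h after dosing. TFA salt given as a saline solution, either 1 mg/kg iv via femoral-vein cannula (n = 2) or 2 mg/kg po by gavage (n = 3). EDTA blood taken at 5 min (iv only), 15 and 30 min, and 1, 2, 4, 6, 8, 24 and 48 h. Plasma protein-precipitated with acetonitrile and assayed by LC-MS/MS; noncompartmental analysis.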

[2] = Terminal half life in Sprague-Dawley rat at 1 mg/kg, iv and 2 mg/kg, po administered via gavage by LC-MS/MS analysis; assay type: ADME, organism-based; conditions: in vivo, read-out: beta t1/2 (converted); method in brief: as §1
[3] = Tmax in beagle dog at 1 mg/kg, iv and 2 mg/kg, po administered via gavage by LC-MS/MS analysis; assay type: ADME, organism-based, Canis lupus familiaris; conditions: in vivo
Method in brief: (§2)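 Beagle dogs, fasted overnight with water ad libitum and fed 4 h postdose. TFA salt in saline given 1 mg/kg iv via cephalic vein (n = 2) or 2 mg/kg by gastric gavage (n = 2). EDTA blood drawn at 5 min (iv only), 15 and 30 min, and 1, 2, 4, 6, 8, 24, 30, 48 and 72 h. Acetonitrile-precipitated plasma quantified by LC-MS/MS; parameters derived noncompartmentally.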

[4] = Volume of distribution at steady state in Sprague-Dawley rat at 1 mg/kg, iv and 2 mg/kg, po administered via gavage by LC-MS/MS analysis; assay type: ADME, organism-based; conditions: in vivo, read-out: Vdss; method in brief: as §1
[5] = Cmax in Sprague-Dawley rat at 2 mg/kg, po administered via gavage by LC-MS/MS analysis; assay type: ADME, organism-based; set-up: dose 2 mg/kg, route oral; conditions: in vivo; method in brief: as §1
in vivo [6] = conditions: beagle, dog
[7] = Oral bioavailability in Sprague-Dawley rat at 2 mg/kg administered via gavage by LC-MS/MS analysis; assay type: ADME, organism-based; conditions: in vivo; method in brief: as §1
[8] = Volume of distribution at steady state in beagle dog at 1 mg/kg, iv and 2 mg/kg, po administered via gavage by LC-MS/MS analysis; assay type: ADME, organism-based, Canis lupus familiaris; conditions: in vivo, read-out: Vdss; method in brief: as §2
in vivo [9] = conditions: beagle, dog, po, 2 mg/kg
[10] = Cmax in beagle dog at 2 mg/kg, po administered via gavage by LC-MS/MS analysis; assay type: ADME, organism-based, Canis lupus familiaris; set-up: dose 2 mg/kg, route oral; conditions: in vivo; method in brief: as §2
Rattus norvegicus [11] = test: Dose normalized AUC in Sprague-Dawley rat at 1 mg/kg, iv and 2 mg/kg, po administered via gavage by LC-MS/MS analysis; assay type: ADME, organism-based; conditions: in vivo; method in brief: as §1
[12] = Tmax in Sprague-Dawley rat at 1 mg/kg, iv and 2 mg/kg, po administered via gavage by LC-MS/MS analysis; assay type: ADME, organism-based; conditions: in vivo; method in brief: as §1
in vivo [13] = conditions: beagle, dog, plasma, iv, 1 mg/kg
Canis familiaris = test: Dose normalized AUC in beagle dog at 1 mg/kg, iv and 2 mg/kg, po administered via gavage by LC-MS/MS analysis; assay type: ADME, organism-based, Canis lupus familiaris; conditions: in vivo; method in brief: as §2
Rattus norvegicus [14] = test: Toxicity in rat assessed as mortality at 100 mg/kg/day, po for 14 days; assay type: organism-based; set-up: route oral; conditions: in vivo, 336 h
Method in brief: (§3)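 Exploratory 14-day oral safety study in male rats, dosed daily. Endpoints were mortality, physical signs observed over the dosing period, and clinical pathology parameters, including glucose and triglycerides.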

[15] = Unbound fraction in human plasma at 1 to 100 uM; assay type: ADME, cell-free
Method in brief: (§4)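 Radiolabelled ([3H]) compound added to plasma at 1, 10 and 100 μM; mean percentage unbound reported for each species.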

[16] = Tmax in rat at 100 mg/kg/day, po administered for 14 days; assay type: ADME, organism-based; set-up: route oral; conditions: in vivo
Method in brief: (§5)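 Exploratory 14-day oral safety study in male rats dosed at 100 mg/kg/day; AUC(0-24h), Cmax and Tmax determined.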

Prolyl endopeptidase = target: T1, Prolyl endopeptidase (Homo sapiens, UniProt P48147); test: Inhibition of PEP (unknown origin)
T1 sequence (P48147 whole entry): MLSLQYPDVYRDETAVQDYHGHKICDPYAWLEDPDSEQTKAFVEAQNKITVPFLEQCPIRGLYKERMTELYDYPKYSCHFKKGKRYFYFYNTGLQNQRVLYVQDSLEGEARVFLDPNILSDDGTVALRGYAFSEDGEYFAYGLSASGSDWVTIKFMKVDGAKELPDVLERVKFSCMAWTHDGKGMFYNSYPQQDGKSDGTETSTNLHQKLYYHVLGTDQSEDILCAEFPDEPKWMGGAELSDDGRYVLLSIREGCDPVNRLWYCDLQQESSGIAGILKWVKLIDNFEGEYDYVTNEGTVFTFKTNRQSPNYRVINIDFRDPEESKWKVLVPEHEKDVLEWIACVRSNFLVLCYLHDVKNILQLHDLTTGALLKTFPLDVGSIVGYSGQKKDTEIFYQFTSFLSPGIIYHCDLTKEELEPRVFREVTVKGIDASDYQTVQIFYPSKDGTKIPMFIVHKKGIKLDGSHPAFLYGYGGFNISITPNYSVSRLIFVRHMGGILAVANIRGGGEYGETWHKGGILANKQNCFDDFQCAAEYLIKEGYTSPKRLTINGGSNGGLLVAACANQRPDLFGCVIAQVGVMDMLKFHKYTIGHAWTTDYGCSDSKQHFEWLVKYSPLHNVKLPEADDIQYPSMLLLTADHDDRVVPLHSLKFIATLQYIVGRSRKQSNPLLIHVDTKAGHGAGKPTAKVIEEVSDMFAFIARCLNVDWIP

[17] = AUC (0 to 24 hrs) in rat at 100 mg/kg/day, po administered for 14 days; assay type: ADME, organism-based; set-up: dose 100 mg/kg/day, time < 24 hr, route oral; conditions: plasma; method in brief: as §5
[18] = target: Sodium channel protein type 5 subunit alpha (Homo sapiens, UniProt Q14524); test: Inhibition of Nav1.5 (unknown origin)
Method in brief: (§6)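 Cardiac ion channel panel run on PatchXpress, testing functional currents (hERG/IKr, INa, ICaL) up to 30 μM. IKr was additionally assessed by nonfunctional MK-499 displacement binding.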

Mus musculus [19] = organism: Mus musculus; test: animal or person; conditions: Blood, po, 1 h, read-out: INH
Salmonella typhimurium = test: Genotoxicity in Salmonella typhimurium by Ames mutagenicity test; assay type: toxicity, organism-based; conditions: salmonella enterica subsp. enterica serovar typhimurium
Rattus norvegicus [20] = test: Toxicity in rat assessed as decrease in cholesterol level at 100 mg/kg/day, po for 14 days; assay type: organism-based; set-up: route oral; conditions: in vivo, 336 h; method in brief: as §3
[21] = Ratio of drug level in brain to plasma in beagle dog
Dipeptidyl peptidase 4 = Dipeptidyl peptidase 4 (Mus musculus, UniProt P28843); test: Inhibition of DPP4 in mouse plasma
Method in brief: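 Plasma DPP-4 inhibition measured in 50% mouse plasma; IC50 read-out.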

Plasma = test: Plasma concentration in mouse at 0.3 mg/kg, po; assay type: ADME, organism-based; set-up: dose 0.3 mg/kg, route oral; conditions: in vivo
Method in brief: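 Lean mice dosed orally 1 h before an oral dextrose challenge (OGTT); plasma drug concentration measured alongside plasma DPP-4 activity in the accompanying pharmacodynamic study.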

[22] = Unbound fraction in Sprague-Dawley rat plasma at 1 to 100 uM; assay type: ADME, cell-free; method in brief: as §4
Dipeptidyl peptidase 8 = Dipeptidyl peptidase 8 (Homo sapiens, UniProt Q6V1X1); test: Inhibition of DPP8 (unknown origin)
[23] = Ratio of drug level in brain to plasma in human
Rattus norvegicus [24] = test: Toxicity in rat assessed as decrease in triglyceride level at 100 mg/kg/day, po for 14 days; assay type: organism-based; set-up: route oral; conditions: in vivo, 336 h; method in brief: as §3
Mus musculus [25] = organism: Mus musculus; test: animal or person; conditions: Plasma, po, read-out: INH
[26] = target: Voltage-dependent L-type calcium channel subunit alpha-1C (Homo sapiens, UniProt Q13936); test: Inhibition of Cav1.2 (unknown origin)
Rattus norvegicus [27] = test: Toxicity in rat assessed as physical signs at 100 mg/kg/day, po for 14 days; assay type: organism-based; set-up: route oral; conditions: in vivo, 336 h; method in brief: as §3
[28] = Unbound fraction in beagle dog plasma at 1 to 100 uM; assay type: ADME, cell-free, Canis lupus familiaris; method in brief: as §4
[29] = target: Voltage-gated L-type calcium channel (Homo sapiens, UniProt Q13936+Q13698+Q01668+O60840); test: Effect on L-type Ca2+ channel (unknown origin) up to 30 uM; method in brief: as §6
Rattus norvegicus [30] = test: Toxicity in rat assessed as decrease in glucose level at 100 mg/kg/day, po for 14 days; assay type: organism-based; set-up: route oral; conditions: in vivo, 336 h; method in brief: as §3
Prolyl endopeptidase FAP = target: T2, Prolyl endopeptidase FAP (Homo sapiens, UniProt Q12884); test: Inhibition of FAP (unknown origin)
T2 sequence (Q12884 whole entry): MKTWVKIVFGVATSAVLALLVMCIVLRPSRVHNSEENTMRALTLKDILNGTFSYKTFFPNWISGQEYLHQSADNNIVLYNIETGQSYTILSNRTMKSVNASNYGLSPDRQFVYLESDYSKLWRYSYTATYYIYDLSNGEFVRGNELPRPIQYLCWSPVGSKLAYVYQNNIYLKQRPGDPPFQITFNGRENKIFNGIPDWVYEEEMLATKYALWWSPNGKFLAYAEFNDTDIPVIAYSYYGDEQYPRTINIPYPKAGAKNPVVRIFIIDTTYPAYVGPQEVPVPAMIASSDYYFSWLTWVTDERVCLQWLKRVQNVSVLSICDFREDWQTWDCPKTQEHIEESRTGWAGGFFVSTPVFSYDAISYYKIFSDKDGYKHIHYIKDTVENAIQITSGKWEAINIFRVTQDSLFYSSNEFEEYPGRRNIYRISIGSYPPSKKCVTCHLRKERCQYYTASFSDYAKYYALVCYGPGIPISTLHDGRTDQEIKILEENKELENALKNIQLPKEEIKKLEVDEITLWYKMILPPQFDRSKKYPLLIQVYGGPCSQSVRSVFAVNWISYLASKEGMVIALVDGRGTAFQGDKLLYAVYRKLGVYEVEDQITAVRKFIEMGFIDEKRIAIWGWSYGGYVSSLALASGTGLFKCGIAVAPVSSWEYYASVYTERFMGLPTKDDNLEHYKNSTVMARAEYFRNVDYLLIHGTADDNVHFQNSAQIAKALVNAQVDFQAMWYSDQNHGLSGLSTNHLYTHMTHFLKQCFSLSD

Dipeptidyl peptidase 2 = Dipeptidyl peptidase 2 (Homo sapiens, UniProt Q9UHL4); test: Inhibition of QPP (unknown origin)
[31] = Unbound fraction in CD-1 mouse plasma at 1 to 100 uM; assay type: ADME, cell-free; method in brief: as §4
Dipeptidyl peptidase 9 = Dipeptidyl peptidase 9 (Homo sapiens, UniProt Q86TI2); test: Inhibition of DPP9 (unknown origin)
[32] = Ratio of drug level in brain to plasma in Sprague-Dawley rat
Mus musculus [33] = organism: Mus musculus; test: animal or person; conditions: Blood, po, 1 h, read-out: INH; remark: listed apart in the source
[34] = Cmax in rat at 100 mg/kg/day, po administered for 14 days; assay type: ADME, organism-based; set-up: dose 100 mg/kg/day, route oral; conditions: in vivo; method in brief: as §5
[35] = Inhibition of potassium channel IKr (unknown origin)
[36] = Ratio of drug level in brain to plasma in CD-1 mouse

Sequence of Dipeptidyl peptidase 8 (Q6V1X1 whole entry): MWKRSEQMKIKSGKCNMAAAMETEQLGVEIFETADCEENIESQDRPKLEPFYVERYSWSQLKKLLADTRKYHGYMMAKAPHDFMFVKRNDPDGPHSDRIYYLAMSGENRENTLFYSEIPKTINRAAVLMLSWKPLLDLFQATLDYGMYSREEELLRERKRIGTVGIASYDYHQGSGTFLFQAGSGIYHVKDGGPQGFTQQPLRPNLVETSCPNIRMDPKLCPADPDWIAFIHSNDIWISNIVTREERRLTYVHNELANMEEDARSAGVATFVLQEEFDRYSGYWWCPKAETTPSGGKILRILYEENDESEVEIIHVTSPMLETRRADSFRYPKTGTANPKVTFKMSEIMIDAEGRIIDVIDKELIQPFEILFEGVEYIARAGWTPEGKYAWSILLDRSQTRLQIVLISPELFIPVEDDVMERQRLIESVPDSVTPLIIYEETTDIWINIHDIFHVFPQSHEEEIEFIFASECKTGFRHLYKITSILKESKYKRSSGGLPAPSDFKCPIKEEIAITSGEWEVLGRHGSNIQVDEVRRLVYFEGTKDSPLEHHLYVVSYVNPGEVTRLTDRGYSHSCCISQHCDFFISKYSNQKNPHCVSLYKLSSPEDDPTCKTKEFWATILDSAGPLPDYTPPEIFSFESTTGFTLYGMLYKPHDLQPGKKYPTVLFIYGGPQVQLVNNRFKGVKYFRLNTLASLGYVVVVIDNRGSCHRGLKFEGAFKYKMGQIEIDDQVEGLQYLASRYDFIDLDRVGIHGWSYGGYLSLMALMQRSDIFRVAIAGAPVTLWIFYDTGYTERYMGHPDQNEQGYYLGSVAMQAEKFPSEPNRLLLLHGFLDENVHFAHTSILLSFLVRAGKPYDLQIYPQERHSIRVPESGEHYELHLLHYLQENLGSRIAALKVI
Sequence of Sodium channel protein type 5 subunit alpha (Q14524 whole entry): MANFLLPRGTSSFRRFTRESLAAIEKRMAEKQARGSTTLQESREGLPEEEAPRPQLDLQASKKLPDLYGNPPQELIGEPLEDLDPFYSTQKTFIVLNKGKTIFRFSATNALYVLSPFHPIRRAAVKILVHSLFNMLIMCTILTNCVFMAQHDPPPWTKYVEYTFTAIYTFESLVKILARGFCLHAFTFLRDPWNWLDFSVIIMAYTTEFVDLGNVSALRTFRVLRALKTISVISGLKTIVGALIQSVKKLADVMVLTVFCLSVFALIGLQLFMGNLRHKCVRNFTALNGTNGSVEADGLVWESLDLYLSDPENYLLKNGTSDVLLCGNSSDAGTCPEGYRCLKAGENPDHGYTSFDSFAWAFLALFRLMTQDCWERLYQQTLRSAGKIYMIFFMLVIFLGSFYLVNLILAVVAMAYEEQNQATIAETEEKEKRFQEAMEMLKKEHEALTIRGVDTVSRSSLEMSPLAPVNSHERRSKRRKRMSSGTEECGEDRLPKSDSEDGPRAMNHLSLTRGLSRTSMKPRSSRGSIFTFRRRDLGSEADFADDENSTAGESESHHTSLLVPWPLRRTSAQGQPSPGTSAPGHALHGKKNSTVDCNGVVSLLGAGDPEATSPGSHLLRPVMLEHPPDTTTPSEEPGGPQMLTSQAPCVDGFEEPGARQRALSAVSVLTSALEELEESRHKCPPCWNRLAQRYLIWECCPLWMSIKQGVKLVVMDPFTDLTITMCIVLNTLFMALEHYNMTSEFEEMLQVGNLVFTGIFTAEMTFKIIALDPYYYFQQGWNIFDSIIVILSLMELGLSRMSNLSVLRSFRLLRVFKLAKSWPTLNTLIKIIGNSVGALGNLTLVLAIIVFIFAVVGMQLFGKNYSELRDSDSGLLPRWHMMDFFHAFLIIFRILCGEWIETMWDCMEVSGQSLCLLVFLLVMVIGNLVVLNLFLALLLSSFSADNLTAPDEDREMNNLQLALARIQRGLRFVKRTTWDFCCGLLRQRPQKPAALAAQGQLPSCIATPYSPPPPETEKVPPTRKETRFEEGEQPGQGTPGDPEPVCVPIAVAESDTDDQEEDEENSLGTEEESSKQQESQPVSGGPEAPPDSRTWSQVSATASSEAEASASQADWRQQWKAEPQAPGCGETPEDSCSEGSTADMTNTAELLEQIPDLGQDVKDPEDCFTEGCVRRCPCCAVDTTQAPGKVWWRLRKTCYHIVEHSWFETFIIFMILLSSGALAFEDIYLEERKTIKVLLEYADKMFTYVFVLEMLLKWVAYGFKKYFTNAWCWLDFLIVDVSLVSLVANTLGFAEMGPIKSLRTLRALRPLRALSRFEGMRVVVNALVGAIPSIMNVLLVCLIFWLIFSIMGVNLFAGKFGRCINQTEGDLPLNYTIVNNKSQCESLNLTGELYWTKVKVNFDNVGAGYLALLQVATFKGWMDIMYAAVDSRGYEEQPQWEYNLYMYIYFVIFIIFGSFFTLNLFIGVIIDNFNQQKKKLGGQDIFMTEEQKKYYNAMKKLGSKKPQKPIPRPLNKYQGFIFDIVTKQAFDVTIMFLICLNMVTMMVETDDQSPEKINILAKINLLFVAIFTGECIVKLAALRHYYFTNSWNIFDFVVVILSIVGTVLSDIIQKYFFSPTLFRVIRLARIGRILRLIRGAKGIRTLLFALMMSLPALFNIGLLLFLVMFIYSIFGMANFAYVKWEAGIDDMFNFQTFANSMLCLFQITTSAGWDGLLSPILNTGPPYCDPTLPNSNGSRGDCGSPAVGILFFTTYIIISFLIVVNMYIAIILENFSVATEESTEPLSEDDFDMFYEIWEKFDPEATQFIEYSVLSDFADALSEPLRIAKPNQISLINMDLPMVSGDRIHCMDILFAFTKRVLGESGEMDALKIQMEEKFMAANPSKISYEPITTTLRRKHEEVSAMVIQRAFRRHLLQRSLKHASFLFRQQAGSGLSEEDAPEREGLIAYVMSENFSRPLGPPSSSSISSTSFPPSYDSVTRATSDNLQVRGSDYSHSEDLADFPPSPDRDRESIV
Sequence of Dipeptidyl peptidase 4 (P28843 whole entry): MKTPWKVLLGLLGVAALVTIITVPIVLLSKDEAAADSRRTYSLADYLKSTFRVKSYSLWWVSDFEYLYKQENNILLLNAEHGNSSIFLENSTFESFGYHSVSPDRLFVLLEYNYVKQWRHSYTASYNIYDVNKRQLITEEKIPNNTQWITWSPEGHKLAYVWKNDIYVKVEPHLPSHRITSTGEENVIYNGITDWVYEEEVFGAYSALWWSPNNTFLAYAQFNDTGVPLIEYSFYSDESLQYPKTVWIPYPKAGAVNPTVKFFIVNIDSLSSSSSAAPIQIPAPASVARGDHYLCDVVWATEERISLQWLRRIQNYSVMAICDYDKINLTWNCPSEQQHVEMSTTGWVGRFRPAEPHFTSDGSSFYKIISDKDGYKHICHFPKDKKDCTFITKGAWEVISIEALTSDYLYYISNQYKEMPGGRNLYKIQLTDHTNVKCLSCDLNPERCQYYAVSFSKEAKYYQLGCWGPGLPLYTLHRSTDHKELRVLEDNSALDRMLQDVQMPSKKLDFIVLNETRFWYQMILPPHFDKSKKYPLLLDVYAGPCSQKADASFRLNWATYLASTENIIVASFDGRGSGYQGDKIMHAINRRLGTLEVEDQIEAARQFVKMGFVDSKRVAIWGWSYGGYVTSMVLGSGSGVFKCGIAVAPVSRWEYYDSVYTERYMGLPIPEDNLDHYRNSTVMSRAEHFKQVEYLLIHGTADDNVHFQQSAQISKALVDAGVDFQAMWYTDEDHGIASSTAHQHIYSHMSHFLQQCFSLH
Sequence of Dipeptidyl peptidase 9 (Q86TI2 whole entry): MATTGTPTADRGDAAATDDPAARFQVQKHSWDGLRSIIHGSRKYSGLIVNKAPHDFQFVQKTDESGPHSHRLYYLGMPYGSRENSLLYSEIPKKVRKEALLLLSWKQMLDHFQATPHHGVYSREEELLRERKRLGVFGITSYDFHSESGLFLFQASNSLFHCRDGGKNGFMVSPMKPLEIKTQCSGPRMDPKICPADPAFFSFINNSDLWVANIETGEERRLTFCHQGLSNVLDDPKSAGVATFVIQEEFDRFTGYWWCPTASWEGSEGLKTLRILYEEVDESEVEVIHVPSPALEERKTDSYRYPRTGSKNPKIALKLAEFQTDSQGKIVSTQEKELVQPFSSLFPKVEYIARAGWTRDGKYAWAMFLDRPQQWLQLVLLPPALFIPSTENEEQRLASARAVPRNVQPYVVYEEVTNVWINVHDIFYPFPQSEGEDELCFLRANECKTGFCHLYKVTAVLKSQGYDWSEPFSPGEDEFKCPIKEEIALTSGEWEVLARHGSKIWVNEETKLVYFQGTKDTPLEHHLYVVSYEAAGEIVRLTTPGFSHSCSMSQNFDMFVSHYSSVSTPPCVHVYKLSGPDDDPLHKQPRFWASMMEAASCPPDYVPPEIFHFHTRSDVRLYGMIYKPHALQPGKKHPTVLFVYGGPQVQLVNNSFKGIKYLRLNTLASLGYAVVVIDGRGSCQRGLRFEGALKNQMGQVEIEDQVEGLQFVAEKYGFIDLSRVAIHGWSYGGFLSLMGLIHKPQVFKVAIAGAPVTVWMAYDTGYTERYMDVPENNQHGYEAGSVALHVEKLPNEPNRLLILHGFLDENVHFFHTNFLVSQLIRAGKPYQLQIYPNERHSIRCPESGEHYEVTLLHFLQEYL

CS(=O)(=O)n1cc2c(n1)CN([C@H]1CO[C@H](c3cc(F)ccc3F)[C@@H](N)C1)C2.O=C(O)C(F)(F)F
clearance [1]: 1.1 mL/min/kg
half-life [2]: 11 h
Tmax [3]: 1.3 h
Vd [4]: 0.8 L/kg
Cmax [5]: 9 µM
half-life (in vivo [6]): 22 h
bioavailability [7]: 100%
Vd [8]: 1.3 L/kg
bioavailability (in vivo [9]): 100%
Cmax [10]: 5.9 µM
AUC/dose (Rattus norvegicus [11]): 47.8 µM·h/mg/kg
Tmax [12]: 1 h
clearance (in vivo [13]): 0.9 mL/min/kg
AUC/dose (Canis familiaris): 54 µM·h/mg/kg

CS(=O)(=O)n1cc2c(n1)CN([C@H]1CO[C@H](c3cc(F)ccc3F)[C@@H](N)C1)C2 [OMARIGLIPTIN]
Activity (Rattus norvegicus [14]): Non-toxic
fraction unbound at up to 100 µM [15]: 0.68
Tmax [16]: 2 h
IC50 (Prolyl endopeptidase): > 67 µM
AUC at 24 h [17]: 5000 µM·h
IC50 [18]: > 30 µM
inhibition in vivo at 0.01 mg/kg (Mus musculus [19]): 7%
Activity (Salmonella typhimurium): Non-toxic
Activity (Rattus norvegicus [20]): Toxic
Kp [21]: 0.6
IC50 (Dipeptidyl peptidase 4): 0.0439 µM
concentration (Plasma): 0.521 µM
fraction unbound at up to 100 µM [22]: 0.15
IC50 (Dipeptidyl peptidase 8): > 67 µM
Kp [23]: 0.6
Activity (Rattus norvegicus [24]): Toxic
inhibition in vivo at 0.3 mg/kg (Mus musculus [25]): 85%
IC50 [26]: > 30 µM
Activity (Rattus norvegicus [27]): Non-toxic
fraction unbound at up to 100 µM [28]: 0.43
Activity [29]: Not Active
Activity (Rattus norvegicus [30]): Toxic
IC50 (Prolyl endopeptidase FAP): > 67 µM
IC50 (Dipeptidyl peptidase 2): > 67 µM
fraction unbound at up to 100 µM [31]: 0.38
IC50 (Dipeptidyl peptidase 9): > 67 µM
Kp [32]: 0.6
inhibition in vivo at 0.3 mg/kg (Mus musculus [33]): 51%
Cmax [34]: 371 µM
IC50 [35]: > 30 µM
Kp [36]: 0.6
